This note sets out measurements from ChEMBL document CHEMBL4406821, “Novel dual inhibitors targeting CDK4 and VEGFR2 synergistically suppressed cancer progression and angiogenesis” (Eur J Med Chem, 2019).

The source made the active and inactive calls. The rule behind the calls is not given here.

For data set [1], the system named is SiHa. Description: Antitumor activity against human SiHa cells xenografted in NOD/SCID BALB/c mouse assessed as reduction in Ki67 expression at 40 mg/kg, po measured after 21 days by hematoxylin and eosin staining based immunohistochemistry. In kind it is functional, organism-based. The gist of the method:
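Female NOD/SCID Balb/c mice, 6–8 weeks old, received 2×10^6 SiHa cells subcutaneously in the right flank. Once tumors reached 100 mm³, mice were randomized, 5 per group, and gavaged once daily for 21 days. Formalin-fixed, paraffin-embedded tumor sections were stained with Ki67 or CD31 antibody (1:100, 4 °C overnight), then biotin secondary and ABC-peroxidase/DAB, with hematoxylin counterstain.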
Background: In xenograft studies the graft and the host belong to different species.

Data set [2] has as its target Activin receptor type-1B (Homo sapiens) (UniProt P36896). The data set is described as follows: Inhibition of recombinant human ALK4 (150 to end residues) at 1 uM using as casein substrate incubated for 40 mins in presence of [gamma-33P]-ATP by scintillation counting method relative to control. The method, boiled down: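 Kinase panel profiling at 1 μM performed by Eurofins KinaseProfiler; percent inhibition reported as mean of two independent experiments.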

Data set [3] is described as follows: Cmax in Sprague-Dawley rat at 10 mg/kg, iv by HPLC-MS analysis. In kind it is ADME, organism-based. As to conditions: in vivo. Details: dose 10 mg/kg, route intravenous. The gist of the method:
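Rats fitted with jugular vein catheters for serial blood sampling. Compound dissolved in saline with 5% (v/v) DMSO and given as a single 10 mg/kg dose iv or po after an overnight fast, n = 5 per group. Plasma isolated at once and measured by HPLC with tandem MS detection. Parameters derived by noncompartmental fitting.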

For data set [4], the target named is Glycogen synthase kinase-3 alpha (Homo sapiens) (UniProt P49840). The data set is described as follows: Inhibition of recombinant human GSK3alpha (2 to end residues) at 1 uM using YRRAAVPPSPSLSRHSSPHQS(p) EDEEE as substrate incubated for 40 mins in presence of [gamma-33P]-ATP by scintillation counting method relative to control. The method, boiled down: (§1)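 Tested at a single 1 uM in an outsourced commercial kinase-profiling panel, read as percent inhibition. Each value is the mean of two independent experiments.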

For data set [5], the target named is Casein kinase II subunit alpha' (Homo sapiens) (UniProt P19784). Description: Inhibition of recombinant human full length CK2alpha2 at 1 uM using RRRDDDSDDD as substrate incubated for 40 mins in presence of [gamma-33P]-ATP by scintillation counting method relative to control.
Sequence of Casein kinase II subunit alpha' (Homo sapiens) (P19784 whole entry, looked up, the tested form may be a part): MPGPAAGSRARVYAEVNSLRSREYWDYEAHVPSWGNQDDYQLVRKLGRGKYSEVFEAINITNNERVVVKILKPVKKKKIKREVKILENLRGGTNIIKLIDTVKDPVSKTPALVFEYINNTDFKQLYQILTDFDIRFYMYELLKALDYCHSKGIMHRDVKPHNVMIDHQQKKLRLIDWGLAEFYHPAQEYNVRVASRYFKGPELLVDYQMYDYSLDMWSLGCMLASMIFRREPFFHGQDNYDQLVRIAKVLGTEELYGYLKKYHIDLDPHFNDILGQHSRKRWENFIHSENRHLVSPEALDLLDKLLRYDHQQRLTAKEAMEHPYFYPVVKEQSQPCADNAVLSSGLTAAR
Data set [6] concerns the target Ephrin type-B receptor 3 (Homo sapiens) (UniProt P54753). The data set is described as follows: Inhibition of recombinant human EPhB3 (599 to 920 residues) at 1 uM using poly (Glu, Tyr) 4:1 as substrate incubated for 40 mins in presence of [gamma-33P]-ATP by scintillation counting method relative to control.
The target of data set [7] is Serine/threonine-protein kinase 32B (Homo sapiens) (UniProt Q9NY57). Description: Inhibition of recombinant human full length STK32B at 1 uM using casein as substrate incubated for 40 mins in presence of [gamma-33P]-ATP by scintillation counting method relative to control.
Sequence of Serine/threonine-protein kinase 32B (Homo sapiens) (Q9NY57 whole entry): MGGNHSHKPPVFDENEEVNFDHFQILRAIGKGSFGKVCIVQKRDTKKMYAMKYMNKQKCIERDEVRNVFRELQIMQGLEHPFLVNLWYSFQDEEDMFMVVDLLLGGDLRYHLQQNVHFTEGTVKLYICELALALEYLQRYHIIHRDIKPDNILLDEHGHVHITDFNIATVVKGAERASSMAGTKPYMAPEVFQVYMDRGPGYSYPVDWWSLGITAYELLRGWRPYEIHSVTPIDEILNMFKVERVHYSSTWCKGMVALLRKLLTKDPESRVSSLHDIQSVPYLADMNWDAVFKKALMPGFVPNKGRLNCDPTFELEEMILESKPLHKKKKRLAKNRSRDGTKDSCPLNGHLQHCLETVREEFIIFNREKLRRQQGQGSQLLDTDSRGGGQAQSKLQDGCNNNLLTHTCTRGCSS
In data set [8] the test system is Epidermal growth factor receptor (Homo sapiens), P00533 [T790M]. The data set is described as follows: Inhibition of recombinant human EGFR T790M mutant (696 to end residues) at 1 uM using poly(Glu, Tyr) 4:1 as substrate incubated for 40 mins in presence of [gamma-33P]-ATP by scintillation counting method relative to control.
For data set [9], the system named is MDA-MB-231. The data set is described as follows: Inhibition of colony formation in human MDA-MB-231 cells at 20 to 40 nM incubated for 5 days by crystal violet staining based light microscopy. Format: functional, cell-based. The gist of the method: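 4 × 10^3 cells per well were cultured with graded concentrations for 5 days. Cells were then fixed with 20% methanol, stained with 0.5% crystal violet and photographed by light microscopy.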

The target in data set [10] is Protein kinase C delta type (Homo sapiens) (UniProt Q05655). Description: Inhibition of recombinant human PKCdelta (2 to end residues) at 1 uM using ERMRPRKRQGSVRRRV as substrate incubated for 40 mins in presence of [gamma-33P]-ATP by scintillation counting method relative to control.
Data set [11] in a line: Toxicity in NOD/SCID BALB/c mouse xenografted with human SiHa cells assessed as toxic effects in kidney at 40 mg/kg, po administered for 48 hrs by hematoxylin and eosin staining method. In kind it is organism-based. Particulars: in vivo.
For data set [12], the system named is Mast/stem cell growth factor receptor Kit (Homo sapiens), P10721 [D816V]. Description: Inhibition of recombinant human cKIT D816V mutant (544 to end residues) at 1 uM using poly(Glu, Tyr) 4:1 as substrate incubated for 40 mins in presence of [gamma-33P]-ATP by scintillation counting method relative to control. The gist of the method:
as §1

Data set [13] has as its target cGMP-dependent protein kinase 1 (Homo sapiens) (UniProt Q13976). Description: Inhibition of recombinant human full length PKG1alpha at 1 uM using RRRLSFAEPG as substrate incubated for 40 mins in presence of [gamma-33P]-ATP by scintillation counting method relative to control.
In data set [14] the target is Vascular endothelial growth factor receptor 2 (Homo sapiens, UniProt P35968). The data set is described as follows: Inhibition of recombinant human KDR (790 to end residues) at 1 uM using myelin basic protein as substrate incubated for 40 mins in presence of [gamma-33P]-ATP by scintillation counting method relative to control.
Sequence of Vascular endothelial growth factor receptor 2 (P35968 whole entry): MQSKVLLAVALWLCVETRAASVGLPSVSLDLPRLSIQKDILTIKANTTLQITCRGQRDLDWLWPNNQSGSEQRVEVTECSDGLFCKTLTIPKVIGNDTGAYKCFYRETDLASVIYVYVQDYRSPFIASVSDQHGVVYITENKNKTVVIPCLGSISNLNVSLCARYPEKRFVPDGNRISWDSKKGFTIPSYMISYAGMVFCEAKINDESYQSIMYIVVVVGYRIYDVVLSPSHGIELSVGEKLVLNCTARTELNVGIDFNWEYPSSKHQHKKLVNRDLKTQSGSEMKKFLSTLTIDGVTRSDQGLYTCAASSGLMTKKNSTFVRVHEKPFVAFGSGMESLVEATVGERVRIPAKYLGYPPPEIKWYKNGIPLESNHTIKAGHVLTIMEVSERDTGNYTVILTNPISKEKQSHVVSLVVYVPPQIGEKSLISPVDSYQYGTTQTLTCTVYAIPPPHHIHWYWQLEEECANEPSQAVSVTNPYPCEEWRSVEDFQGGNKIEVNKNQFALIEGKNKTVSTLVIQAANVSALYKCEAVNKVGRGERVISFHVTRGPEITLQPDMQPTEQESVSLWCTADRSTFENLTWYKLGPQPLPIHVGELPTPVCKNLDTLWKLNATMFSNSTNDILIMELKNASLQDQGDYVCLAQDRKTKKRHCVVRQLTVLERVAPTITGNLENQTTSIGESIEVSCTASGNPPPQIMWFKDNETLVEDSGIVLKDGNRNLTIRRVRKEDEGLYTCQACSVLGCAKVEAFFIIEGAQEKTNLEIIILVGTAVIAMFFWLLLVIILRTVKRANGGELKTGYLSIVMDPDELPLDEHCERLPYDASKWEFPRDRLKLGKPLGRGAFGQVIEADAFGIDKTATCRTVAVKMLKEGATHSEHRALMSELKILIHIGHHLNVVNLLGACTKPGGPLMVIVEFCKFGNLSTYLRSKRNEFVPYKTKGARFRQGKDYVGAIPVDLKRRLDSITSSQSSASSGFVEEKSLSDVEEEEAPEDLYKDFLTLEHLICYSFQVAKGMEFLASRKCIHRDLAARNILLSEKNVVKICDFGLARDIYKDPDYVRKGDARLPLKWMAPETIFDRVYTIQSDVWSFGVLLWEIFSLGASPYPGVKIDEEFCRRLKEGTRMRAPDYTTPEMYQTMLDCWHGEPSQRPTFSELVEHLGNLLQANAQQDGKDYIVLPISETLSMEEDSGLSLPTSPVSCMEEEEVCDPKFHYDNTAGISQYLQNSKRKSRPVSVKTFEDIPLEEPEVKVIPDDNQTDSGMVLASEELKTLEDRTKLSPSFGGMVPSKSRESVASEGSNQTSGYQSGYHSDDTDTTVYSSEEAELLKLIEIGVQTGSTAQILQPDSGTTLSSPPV
A short description of data set [15]: VRT (0 to t) in Sprague-Dawley rat at 10 mg/kg, po by HPLC-MS analysis. Format: ADME, organism-based. Particulars: in vivo.
In data set [16] the target is Proto-oncogene tyrosine-protein kinase ROS (Homo sapiens) (UniProt P08922). The data set is described as follows: Inhibition of recombinant human ROS (1883 to end residues) at 1 uM using KKKSPGEYVNIEFG as substrate incubated for 40 mins in presence of [gamma-33P]-ATP by scintillation counting method relative to control.
The target of data set [17] is Beta-adrenergic receptor kinase 1 (Homo sapiens) (UniProt P25098). The data set is described as follows: Inhibition of recombinant human full length GRK2 at 1 uM using casein as substrate incubated for 40 mins in presence of [gamma-33P]-ATP by scintillation counting method relative to control. The method, boiled down: as §1
A short description of data set [18]: Toxicity in NOD/SCID BALB/c mouse xenografted with human SiHa cells assessed as effect on blood parameter by measuring MPV at 40 mg/kg, po administered once two days for 4 times by hematology analyzer. In kind it is organism-based. As to conditions: in vivo.
In data set [19] the target is Eukaryotic elongation factor 2 kinase (Homo sapiens) (UniProt O00418). The data set is described as follows: Inhibition of recombinant human eEF-2K (2 to end residues) at 1 uM using RKKFGESEKTKTKEFL as substrate incubated for 40 mins in presence of [gamma-33P]-ATP by scintillation counting method relative to control. The gist of the method: as §1
The target in data set [20] is Tyrosine-protein kinase Srms (Homo sapiens) (UniProt Q9H3Y6). The data set is described as follows: Inhibition of recombinant human SRMS at 1 uM incubated for 40 mins in presence of [gamma-33P]-ATP by scintillation counting method relative to control.
Data set [21] addresses Receptor tyrosine-protein kinase erbB-4 (Homo sapiens) (UniProt Q15303). The data set is described as follows: Inhibition of recombinant human ERBB4 (706 to 991 residues) at 1 uM using poly (Glu, Tyr) 4:1 as substrate incubated for 40 mins in presence of [gamma-33P]-ATP by scintillation counting method relative to control. The method, boiled down: as §1

Sequence of Receptor tyrosine-protein kinase erbB-4 (Homo sapiens) (Q15303 whole entry, the tested form may be a part): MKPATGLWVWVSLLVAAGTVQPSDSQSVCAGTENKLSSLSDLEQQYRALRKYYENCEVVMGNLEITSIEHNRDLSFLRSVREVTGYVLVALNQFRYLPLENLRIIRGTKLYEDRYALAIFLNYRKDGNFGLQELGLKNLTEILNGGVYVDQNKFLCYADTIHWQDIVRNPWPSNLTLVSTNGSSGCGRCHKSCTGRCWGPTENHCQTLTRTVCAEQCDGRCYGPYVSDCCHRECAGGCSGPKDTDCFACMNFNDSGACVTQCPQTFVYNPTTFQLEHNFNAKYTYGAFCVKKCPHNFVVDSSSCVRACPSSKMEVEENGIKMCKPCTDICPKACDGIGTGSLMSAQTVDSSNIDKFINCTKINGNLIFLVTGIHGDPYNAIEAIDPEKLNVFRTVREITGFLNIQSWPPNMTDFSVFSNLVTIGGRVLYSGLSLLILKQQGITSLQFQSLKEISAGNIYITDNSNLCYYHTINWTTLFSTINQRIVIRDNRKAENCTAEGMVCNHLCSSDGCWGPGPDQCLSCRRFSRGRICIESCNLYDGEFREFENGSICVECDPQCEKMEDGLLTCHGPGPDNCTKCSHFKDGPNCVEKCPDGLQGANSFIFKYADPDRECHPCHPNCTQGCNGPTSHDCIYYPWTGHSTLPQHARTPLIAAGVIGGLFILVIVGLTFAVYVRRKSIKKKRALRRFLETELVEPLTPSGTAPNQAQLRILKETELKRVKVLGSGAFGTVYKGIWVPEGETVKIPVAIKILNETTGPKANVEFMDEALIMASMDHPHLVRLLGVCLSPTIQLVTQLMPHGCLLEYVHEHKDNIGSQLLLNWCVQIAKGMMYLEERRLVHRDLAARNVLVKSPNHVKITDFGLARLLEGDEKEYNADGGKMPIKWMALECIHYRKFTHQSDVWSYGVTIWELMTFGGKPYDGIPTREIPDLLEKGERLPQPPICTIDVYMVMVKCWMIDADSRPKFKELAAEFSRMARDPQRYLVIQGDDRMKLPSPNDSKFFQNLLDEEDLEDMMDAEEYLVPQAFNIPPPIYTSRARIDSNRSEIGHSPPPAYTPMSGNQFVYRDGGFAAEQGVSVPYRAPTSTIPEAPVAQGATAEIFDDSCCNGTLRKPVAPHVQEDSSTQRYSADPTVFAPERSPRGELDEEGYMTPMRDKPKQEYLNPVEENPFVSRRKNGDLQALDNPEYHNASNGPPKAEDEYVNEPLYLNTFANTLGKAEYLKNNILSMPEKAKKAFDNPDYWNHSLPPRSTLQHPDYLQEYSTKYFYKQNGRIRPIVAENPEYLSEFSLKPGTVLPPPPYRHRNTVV
Sequence of cGMP-dependent protein kinase 1 (Homo sapiens) (Q13976 whole entry): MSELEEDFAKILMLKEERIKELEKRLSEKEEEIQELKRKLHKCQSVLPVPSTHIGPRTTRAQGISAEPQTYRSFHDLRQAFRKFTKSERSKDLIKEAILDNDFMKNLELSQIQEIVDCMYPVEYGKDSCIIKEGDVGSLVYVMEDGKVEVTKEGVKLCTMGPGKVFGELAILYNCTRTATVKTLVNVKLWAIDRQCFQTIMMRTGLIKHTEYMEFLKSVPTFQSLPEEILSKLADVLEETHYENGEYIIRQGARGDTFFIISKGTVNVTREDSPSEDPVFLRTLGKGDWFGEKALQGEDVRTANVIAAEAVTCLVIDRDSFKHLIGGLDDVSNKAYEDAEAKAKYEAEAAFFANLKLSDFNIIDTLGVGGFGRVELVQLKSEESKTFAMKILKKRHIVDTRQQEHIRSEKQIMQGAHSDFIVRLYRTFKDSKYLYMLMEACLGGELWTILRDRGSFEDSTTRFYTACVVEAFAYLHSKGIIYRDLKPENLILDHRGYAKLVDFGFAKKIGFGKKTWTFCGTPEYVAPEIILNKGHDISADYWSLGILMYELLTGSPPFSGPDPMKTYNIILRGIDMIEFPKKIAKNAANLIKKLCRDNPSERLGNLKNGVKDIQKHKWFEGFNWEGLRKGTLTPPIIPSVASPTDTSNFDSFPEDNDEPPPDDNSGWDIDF
Sequence of Mast/stem cell growth factor receptor Kit (Homo sapiens), P10721 [D816V] (P10721 whole entry D816V): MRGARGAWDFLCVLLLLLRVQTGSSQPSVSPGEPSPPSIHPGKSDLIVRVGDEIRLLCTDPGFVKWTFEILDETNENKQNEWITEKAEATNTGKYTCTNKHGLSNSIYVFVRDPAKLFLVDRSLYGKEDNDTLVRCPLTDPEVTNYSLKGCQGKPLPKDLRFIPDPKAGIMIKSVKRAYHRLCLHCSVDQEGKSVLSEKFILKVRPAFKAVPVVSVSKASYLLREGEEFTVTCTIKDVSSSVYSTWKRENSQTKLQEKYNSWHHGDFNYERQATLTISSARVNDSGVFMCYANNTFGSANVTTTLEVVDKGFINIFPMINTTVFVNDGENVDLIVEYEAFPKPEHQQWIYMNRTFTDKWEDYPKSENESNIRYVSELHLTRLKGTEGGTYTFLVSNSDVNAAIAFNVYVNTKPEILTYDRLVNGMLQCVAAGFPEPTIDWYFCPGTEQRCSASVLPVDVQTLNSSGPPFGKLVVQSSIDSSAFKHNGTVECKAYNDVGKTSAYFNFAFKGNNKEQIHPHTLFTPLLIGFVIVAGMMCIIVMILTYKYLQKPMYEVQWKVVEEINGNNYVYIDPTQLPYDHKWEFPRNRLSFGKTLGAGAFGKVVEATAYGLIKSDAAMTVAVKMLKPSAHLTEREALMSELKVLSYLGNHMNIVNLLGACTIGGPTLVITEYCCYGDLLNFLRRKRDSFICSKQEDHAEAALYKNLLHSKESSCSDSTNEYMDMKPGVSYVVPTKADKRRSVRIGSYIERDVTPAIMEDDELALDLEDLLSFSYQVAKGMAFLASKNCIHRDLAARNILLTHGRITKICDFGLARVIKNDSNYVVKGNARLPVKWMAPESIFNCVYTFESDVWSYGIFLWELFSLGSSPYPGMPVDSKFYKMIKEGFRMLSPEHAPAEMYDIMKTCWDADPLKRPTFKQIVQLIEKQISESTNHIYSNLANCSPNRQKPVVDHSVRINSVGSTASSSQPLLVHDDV

In general, inhibition refers to how much of the control response was suppressed. Take `COc1cc2nccc(Oc3ccc(NC(=O)C4(C(=O)Nc5ccc(F)cc5)CC4)cc3)c2cc1OC` [CABOZANTINIB]: the inhibition result in data set [1] is “Active”.
In general, Cmax refers to the peak of the concentration-time curve. Regarding `Cc1ccc(NC(=O)C2(C(=O)Nc3ccc(Nc4ncc(F)c(-c5cc(F)c6nc(C)n(C(C)C)c6c5)n4)cc3)CC2)cc1`, the inhibition in [2] was 46%; in data set [4], 0%; in data set [5] it was 72%; in data set [6], 2%; in [7], 2%; in data set [8], 55%. Further, the inhibition is 29% in data set [10]; 0% in data set [12]; 51% in data set [13]; 95% in data set [14]; 58% in [16]; 0% in data set [17]. The inhibition was 0% in data set [19], 4% in data set [20] and 0% in data set [21]. In data set [3], this molecule returned a maximum concentration (Cmax) of 7000 ng/mL. The inhibition entry in data set [9] was “Active”. Also, the Activity entry in [11] and in data set [18] was “Non-Toxic” in each case. Besides, in data set [15], the “VRT(t)” value was 7 h.
